# Compound activity as filed in PubChem BioAssay.
# Rows were chosen to be rich in hits. Some 2.3% of all compounds tested hit in one or more screens of this group.
# Yeast superoxide: caloric restriction mimetics inhibiting age-related superoxide in yeast; S. cerevisiae aged cells, superoxide DHE fluorescence; stronger effect = lower value; superoxide response (% of plate mean), % at 10 µM; 0.18% of 330,000 active;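 active means superoxide response under a set limit, about three screen SD below normal, cut at about 65% in these data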;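 further: yeast aged for seven days with compound at 30 °C before DHE staining; 100% = average MFI of all compound-treated wells on the plate with controls excluded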
# TRPC4 potent: allosteric potentiators of mouse TRPC4 channel; AID 2227; HEK293 TRPC4beta/mu-opioid, DAMGO EC20, Fluo-4 Ca2+ flux; stronger effect = higher value; 0.42% of 310,000 active; Q9QUQ5; B-score at 10 µM;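 active means B-score of calcium response area above 5 SD of library B-scores, with initial fluorescence ratio within 5 SD of library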;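 further: B-score of integrated fluorescence ratio over time as area under calcium response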
# TRPC4 block: TRPC4 (mouse) channel inhibition; Q9QUQ5; B-score at 10 µM; 0.39% of 300,000 active; HEK293 TRPC4beta/mu-opioid, DAMGO-evoked Fluo4 calcium flux; stronger effect = lower value;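 active means B-score over 3 SD under the library average, no early fluorescence shift, positive overall ratio signal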
#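 test system = HEK293 cells with stable TRPC4beta plus mu-opioid receptor expression | detection = Fluo4 Ca2+ flux fluorescence | read-out = integrated fluorescence ratio relative to baseline, converted to per-well B score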
# TRPC6 inh: inhibitors of mouse TRPC6 channel. Q61143. HEK293-TRPC6, membrane potential dye, ACh-evoked depolarization; stronger effect = lower value. B-score at 10 µM. 1.1% of 310,000 active;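 active means B-score under library mean minus 3 SD, initial fluorescence not abnormally high, positive integrated signal ratio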;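 further: B-score derived from integrated fluorescence ratio over the kinetic read; more negative B-score means stronger inhibition of depolarization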
# TRPC4 act: TRPC4 (mouse) channel activation; Q9QUQ5; HEK293 TRPC4beta/mu-opioid, Fluo4 calcium fluorescence; stronger effect = higher value; B-score at 10 µM; 0.49% of 310,000 active;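 active means B-score above 5 SD of library B-scores, and initial fluorescence ratio not above library mean plus 5 SD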;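 further: positive B-score marks a calcium rise read as TRPC4 activation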
#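 Assay system: HEK293 stable line with TRPC4beta plus mu-opioid receptor; schedule: 45 min room-temperature Fluo4 loading, 110 s read; technique: kinetic Fluo4 calcium fluorescence; evaluation: integrated baseline-normalised fluorescence ratio, converted to per-well B score; controls: buffer (low) and maximal DAMGO (high)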
# TRPC6 activator: mouse TRPC6 channel activation; 0.13% of 310,000 active; B-score at 10 µM; Q61143; HEK293-TRPC6 membrane potential dye fluorescence; stronger effect = higher value;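 active means B-score of the integrated fluorescence ratio above library mean plus 3 SD, and starting fluorescence ratio within library mean plus 5 SD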;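 further: higher score means more depolarization so channel activation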
# Numbers without * were called inactive; i = inactive; . = not tested or not shown.
SMILES,Yeast superoxide,TRPC4 potent,TRPC4 block,TRPC6 inh,TRPC4 act,TRPC6 activator
COc1ccccc1Oc1ccc2c(c1)C(=O)N(c1ccc(O)cc1)C2=O,111,.,.,.,.,.
CC(=O)Cn1ncc(N2CCOCC2)cc1=O,105,i,-8*,i,i,i
CCN1CCN(c2ncc(C(=O)Nc3cc(Cl)ccc3OC)c3ccccc23)CC1,108,12*,i,i,i,i
O=C(Nc1nnc(-c2ccccc2)o1)c1ccc(Cl)cc1,152,i,i,i,48*,i
COC(=O)C1(C)CCC(C(=O)Nc2ccccc2)C1(C)C (centres undefined),101,i,i,i,i,i
O=C(c1sc2ccccc2c1Cl)N(Cc1ccccc1Cl)C1CCS(=O)(=O)C1 (centres undefined),101,i,i,i,i,i
O=C1CCN(Cc2ccccc2)CCN1[C@H](COc1ccccc1)Cc1ccccc1,98,i,.,i,65*,i
COCCn1c(SCC(=O)NCCc2ccc(OC)c(OC)c2)nc2c([nH]c3ccccc32)c1=O,91,11*,i,i,i,i
S=C(NCc1ccco1)N1CCN(c2cccc(Cl)c2)CC1,95,i,-5*,i,i,i
O=C(c1ccc(N2CCCC2=O)cc1)N1CCN(c2ccc(Cl)cc2)CC1,100,i,i,i,i,i
C#Cc1cccc(C(=O)NC2CCCN(C3Cc4ccccc4C3)C2)c1 (centres undefined),97,i,i,i,188*,i
CC(=O)c1ccc(OCCCC(=O)N2CCN(S(=O)(=O)c3cc(C)ccc3C)CC2)cc1,112,i,i,i,i,i
COc1ccc(S(=O)(=O)Oc2cccc(C(=S)N3CCOCC3)c2)cc1,115,i,i,i,i,i
CCN(CC)S(=O)(=O)c1ccc(O)c(NC(=O)c2ccc(N3CCOCC3)c([N+](=O)[O-])c2)c1,90,i,i,i,i,i
COc1ccc(Cl)cc1C(=O)NCC(c1ccco1)N1CCCC1 (centres undefined),102,i,i,i,52*,i
COc1cc(NC(C)CCCN)c2ncccc2c1 (centres undefined),90,i,i,i,181*,i
CC1CC(C)CN(CCCNC(=O)COc2cc(=O)n(C)c3ccccc23)C1 (centres undefined),100,10*,i,i,85*,i
O=C(NCc1ccccc1)C1=C[C@H](c2ccc(Br)cc2)C[C@H](OCc2ccc(CO)cc2)O1,95,15*,i,i,i,i
Cc1cc(CN2CCCC(C(=O)Nc3ccc(-c4nc5ccccc5[nH]4)cc3)C2)n[nH]1 (centres undefined),103,i,-5*,i,i,i
O=C(C1CCCN(Cc2ccccc2F)C1)N1CCc2ccccc2C1 (centres undefined),100,i,i,i,110*,i
CC(C)c1ccc(C2C3CSCC=C3C(C#N)=C(N)C2(C#N)C#N)cc1 (centres undefined),105,23*,i,i,i,i
Cc1cccc(CCN(C(=O)c2snc(C(N)=O)c2N)C(C(=O)NCC2CCCO2)c2ccc(F)cc2)c1 (centres undefined),.,i,-7*,i,i,i
Cc1cc(=O)c2cccc(Br)c2[nH]1,119,i,i,i,i,i
CC1Cc2ccccc2N1c1nc(C2CC2)nc2c1nnn2Cc1ccccc1 (centres undefined),89,i,i,i,i,i
N=C(N)SCc1cn2ccccc2n1,101,16*,i,i,i,i
